# The list is not random: actives were taken first. Their share in the collection is about 2.3%.
# TAAR1 ag: human TAAR1 agonists, primary screen, Fluo-8 calcium fluorescence, CHO RD-HGA16 cells; activation, % at 3 µM; vehicle wells 0%, saturating PEA agonist 100%; actives 0.99% (n = 360,000); Trace amine-associated receptor 1 (Homo sapiens), Q96RJ0;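 active = activation above the mean activation of all test compounds in the run plus 3 SD, cut at about 38% in these data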
# Target sequence (Q96RJ0 whole entry, looked up): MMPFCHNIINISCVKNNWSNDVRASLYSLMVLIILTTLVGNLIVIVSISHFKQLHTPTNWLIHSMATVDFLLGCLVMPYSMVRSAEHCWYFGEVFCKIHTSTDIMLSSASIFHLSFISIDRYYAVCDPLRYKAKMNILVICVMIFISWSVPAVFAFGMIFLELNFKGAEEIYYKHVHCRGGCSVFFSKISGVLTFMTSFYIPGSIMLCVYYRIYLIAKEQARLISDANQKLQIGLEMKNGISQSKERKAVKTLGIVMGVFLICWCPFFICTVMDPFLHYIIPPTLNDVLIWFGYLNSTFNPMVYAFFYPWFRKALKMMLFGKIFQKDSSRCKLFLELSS
#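 Assay system – CHO-derived RD-HGA16 cells with stable Gα16 and human TAAR1 · Compound dosing – one-point dosing at 3 µM (nominal) · Incubation – 17-24 h seeding, 75 min 37 °C dye, 30 min RT · Measured by – kinetic Fluo-8 calcium fluorescence · Control set – DMSO vehicle as 0%, PEA at EC100 as 100% · Repeats – single well for each compound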
# TAAR1 antagonist: human TAAR1 antagonists, primary screen, Fluo-8 calcium fluorescence, CHO RD-HGA16 cells | Trace amine-associated receptor 1 (Homo sapiens), Q96RJ0 | antagonist | inhibition, % at 3 µM | actives 1.5% (n = 360,000) | AID 624466, 2012;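 active = inhibition above a per-plate cutoff, the mean inhibition of test compounds on that plate plus 3 SD, cut at about 49% in these data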;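 note: 0% = DMSO plus EC80 beta-PEA response and 100% = DMSO alone without agonist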
#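 Assay system: CHO-derived RD-HGA16 cells stably expressing human TAAR1 plus Gα16. Timing: 140 s kinetic read after compound, 140 s after agonist. Technique: kinetic Fluo-8 calcium fluorescence measurement. Measure: % inhibition of agonist calcium response.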
# OXTR potentiate: human OXTR potentiators, primary screen, fluorescence, CHO-OTR cells, Fluo-8 calcium. Oxytocin receptor (Homo sapiens), P30559. Fluo-8 calcium fluorescence, potentiator mode; 0% = oxytocin EC15, 100% = EC100. activation, % at 3 µM. actives 0.061% (n = 320,000). AID 2445, 2010;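 active = activation above that plate's cutoff, the mean activation of tested compounds plus 3 SD, cut at about 6.6% in these data, passing the limit was not always enough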;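 note: 100% uses oxytocin at 75 nM as the full agonist control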
#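 assay system = CHO-OTR cells, human receptor | schedule = compound 6 min at room temperature before oxytocin, 100 s read | detection = Fluo-8 intracellular calcium fluorescence, ex 470-495, em 515-575 nm | evaluation = normalized max/min fluorescence ratio, % activation | control set = EC15 oxytocin alone as 0%, 75 nM oxytocin (EC100) as 100%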
# OXTR agonist: human OXTR agonists, primary screen, fluorescence, CHO-OTR cells, Fluo-8 calcium. actives 0.32% (n = 320,000). activation, % at 3 µM. Fluo-8 calcium fluorescence; normalized: DMSO 0%, oxytocin 100%. AID 2435, 2010;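 active = activation above the mean of all tested compounds plus 3 SD, cutoff set per screening run, cut at about 20% in these data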;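 note: peak over basal fluorescence ratio from a 100 s FLIPR kinetic read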
# V1aR counter: agonists of human V1a receptor, primary screen, counter-screen for OXTR agonist project, fluorescence, CHO-V1R cells; Fluo-8 calcium fluorescence, agonist mode; 0% DMSO, 100% 3 nM vasopressin; activation, % at 3 µM; AID 2797, 2010; actives 0.25% (n = 320,000);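 active = activation above the mean activation of all tested compounds plus 3 SD, per screening run, cut at about 20% in these data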;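 note: signal is peak over basal fluorescence ratio across a 100 second FLIPR read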
# nonsel antag count: nonselective antagonists in TAAR1 counter-screen cells, counter-screen for hTAAR1 antagonist project, cell-based, fluorescence, calcium; counterscreen cell line, antagonist mode; actives 77% (n = 2,400); shares compounds with TAAR1 antagonist; inhibition, % at 3 µM; in the data active = inhibition above about 22%;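 note: CHO-Ga16 host cells stimulated with ATP at an EC80 level; 0% = agonist EC80 plus vehicle and 100% = vehicle without agonist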
# TAAR1 ant conf: human TAAR1 antagonists, retest of hits, confirmation, cell-based, fluorescence; shares compounds with TAAR1 antagonist; AID 651785, 2012; inhibition, % at 3 µM; actives 40% (n = 2,400); TAAR1-expressing cells, fluorescence antagonist read-out; in the data active = inhibition above about 49%;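 note: CHO-Ga16 host cells challenged with agonist PEA near its EC80; 0% = agonist at EC80 plus vehicle and 100% = vehicle with no agonist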
# Ga16 nonsel ag: calcium activation in Ga16-expressing cells, counter-screen for TAAR1 antagonist project, cell-based, fluorescence | agonist counterscreen | actives 18% (n = 2,400) | AID 651953, 2012 | activation, % at 3 µM | shares compounds with TAAR1 antagonist; in the data active = activation above about 12%;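 note: 0% = vehicle wells and 100% = saturating stimulus response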
# TAAR1 ag count: TAAR1 activation by candidate antagonists – cell-based, fluorescence, counter-screen for TAAR1 antagonist project | actives 2% (n = 2,400) | shares compounds with TAAR1 antagonist | AID 651955, 2012 | activation, % at 3 µM | hTAAR1 cell line, agonist mode; in the data active = activation above about 37%;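 note: CHO cells stably expressing TAAR1 with calcium dye readout; 0% = DMSO vehicle and 100% = full agonist response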
# * = called active by the depositor; / = not tested or not shown.
SMILES,TAAR1 ag,TAAR1 antagonist,OXTR potentiate,OXTR agonist,V1aR counter,nonsel antag count,TAAR1 ant conf,Ga16 nonsel ag,TAAR1 ag count
CCOc1ccc(S(=O)(=O)N2CCN(CCNS(=O)(=O)c3ccc(C)cc3)CC2)cc1,-1,-31,/,/,/,/,/,/,/
Cc1c(C(=O)Nc2ccc3c(c2)OCO3)sc2nc(-c3ccccc3)cn12,11,85*,-16,4,9,44*,63*,12*,7
CN(C)C(=O)c1cn(-c2ccccc2)nc1-c1cccs1,9,5,-2,-1,0,/,/,/,/
CCc1cccc(NC(=O)c2ccc(CNc3c(N4CCCC4)c(=O)c3=O)cc2)c1,2,-24,1,0,0,/,/,/,/
COc1ccc(C2=NS(=O)(=O)N(C)C(C(=O)NC(C)c3ccccc3)=C2)cc1OC (stereo unspecified),2,14,-10,1,0,/,/,/,/
CSCCC(NC(=O)c1ccccc1)C(=O)NCCCn1nc(C)cc1C (stereo unspecified),10,-13,-8,0,0,/,/,/,/
COc1ccc(-c2cc(C(=O)Nc3ccc(S(N)(=O)=O)cc3)c3ccccc3n2)cc1OC,7,7,-4,0,0,/,/,/,/
CCN=C1SC(C(=O)Nc2ccccc2)CC(=O)N1CC (stereo unspecified),21,65*,-17,4,1,31*,54*,9,10
O=C1NCCC/C1=N/Nc1cc(F)ccc1F,2,-14,-13,2,3,/,/,/,/
CC(=O)N1CCN(c2ccccc2NC(=O)c2ccc(-c3cccc([N+](=O)[O-])c3)o2)CC1,10,66*,-3,-1,0,28*,49*,7,4
COc1ccc(NC(=O)CCc2nnc3ccc(N4CCN(c5cccc(OC)c5)CC4)nn23)cc1,9,63*,-12,4,0,23*,39,9,14
C(=C\c1ccccc1)/C=N/n1cnnc1,24,-9,0,1,0,/,/,/,/
N#Cc1ccc2nc(-c3ccc(CN4CCC(c5nc6ccccc6[nH]5)CC4)cc3)c(-c3ccccc3)nc2c1,15,66*,/,/,/,38*,48,11,17
Cn1ccc(C(=O)NC(=S)Nc2ccc([N+](=O)[O-])cc2O)n1,-1,-3,/,/,/,/,/,/,/
O=C1NC(c2ccccc2)c2c(-c3ccccc3)n[nH]c21 (stereo unspecified),1,-4,/,/,/,/,/,/,/
COc1ccc(N(CC(=O)N/N=C/c2ccccc2F)S(=O)(=O)c2ccccc2)cc1,35,0,-21,-2,0,/,/,/,/
Cc1nn(CCc2nn[nH]n2)c2nc(-c3ccc(Br)cc3)cc(C(F)(F)F)c12,2,71*,-11,8,10,16,33,2,-4
C=CC[C@@H](CC(=O)N(CCO)Cc1ccccc1)C(=O)N[C@@H](COC(=O)[C@@H](CC=C)Cc1ccc(F)cc1)Cc1c[nH]c2ccccc12,7,17,-9,0,3,/,/,/,/
Cc1ccc(C(=O)Nc2cccc(C(F)(F)F)c2)cc1Nc1ncnc2nc[nH]c12,4,52*,-14,-1,1,32*,41,6,1
O=C(CNC(=O)c1[nH]cnc1C(=O)NC(c1ccccc1)c1ccccc1)OCc1ccccc1,10,68*,-8,0,1,26*,42,4,1
COc1ccc([N+](=O)[O-])cc1N1C(=O)c2cccc3cccc(c23)C1=O,1,3,-6,0,2,/,/,/,/
Cc1ccc(NC(=O)C(C)c2ccc(-c3ccccc3)c(F)c2)c(C)c1 (stereo unspecified),19,54*,-12,0,1,18,22,3,4
O=C(c1cc(C(=O)NCCc2ccccc2)c(=O)n(CCc2ccccc2)c1)c1cc(Cl)ccc1O,16,65*,-10,-1,0,38*,61*,6,3
CCOc1ccccc1NC(=O)COc1cccnc1[N+](=O)[O-],8,15,-3,-1,-1,/,/,/,/
CCN1C(=NCCCOC(C)C)N[C@@H](CCc2ccccc2)[C@H](C(=O)NCCCOC(C)C)[C@H]1C,9,-3,-7,1,2,/,/,/,/
SMILES,TAAR1 ag,TAAR1 antagonist,OXTR potentiate,OXTR agonist,V1aR counter,nonsel antag count,TAAR1 ant conf,Ga16 nonsel ag,TAAR1 ag count
CCN(CC)c1ccc(C(=O)NNC(=O)CCNC(=O)c2ccccc2)cc1,6,2,-3,0,0,/,/,/,/
Cc1cc(/C=C(\C#N)C(=O)NCc2cccs2)c(C)n1-c1ccccc1F,2,69*,-18,-2,0,17,61*,2,4
CCOc1ccc(/C=C(\C#N)C(=O)c2c(C)[nH]c3ccccc23)cc1OC,2,58*,-7,-2,2,15,38,5,6
CCOC(=O)c1sc(NC(=O)CN2C(=O)NC3(CCCCCCC3)C2=O)c(C(=O)OCC)c1C,0,-19,5,0,0,/,/,/,/
O=C(Nc1ccc(Cl)c(S(=O)(=O)N2CCOCC2)c1)c1ccc(Cl)nc1,24,67*,/,/,/,32*,52*,12*,15
Cc1ccc(C)c(NC(=O)/C(C#N)=C/c2cn(CC(=O)NCc3ccco3)c3ccccc23)c1,2,103*,-8,1,-1,6,12,7,6
Brc1ccc(CSc2ccc3nnc(-c4cccnc4)n3n2)cc1,7,60*,-4,-1,3,25*,39,9,13

# Assay outcomes (PubChem BioAssay)
